Results gathered from unrelated publications.
Compare with care: the assays were run in different laboratories.
Cell line: SK-MEL-5
Effect on: cell growth or viability

Structure (SMILES) | technique | time | quantity | result
COc1ccc(C(=O)/C=C/c2cccnc2)cc1S(N)(=O)=O | SRB | 48 h | GI50 | 14800 nM
O=C1NC(=NCc2cccs2)S/C1=C\c1ccc2ncccc2c1 | – | – | IC50 | > 10000 nM
COc1ccccc1/C=C/C(=O)c1ccc(OC)c(S(N)(=O)=O)c1 | SRB | 48 h | GI50 | 3900 nM
O=C1NCCc2[nH]c(-c3ccncc3)cc21 | – | – | IC50 | > 10000 nM
COc1cc(-c2ccc(-c3ccc(C(=N)N)nc3)s2)cc(OC)c1OC | SRB | – | GI50 | 1670 nM
Cc1ncsc1-c1ccc(CNC(=O)[C@@H]2C[C@H](O)CN2C(=O)[C@@H](NC(=O)C2(F)CC2)C(C)(C)C)c(OCCc2ccc(CN3CCN(c4cc(-c5ccccc5O)nnc4N)CC3)cc2)c1 | ATP luminescence | 7 days | IC50 | 540 nM
COc1ccc(-c2ccc(-c3ccc(C(=N)N)nc3)s2)cc1 | SRB | – | GI50 | 1790 nM
COc1cccc(Oc2ccccc2NC(=O)CNC(=O)c2cccc3ccccc23)c1 | SRB | 48 h | GI50 | 219 nM
